{"source": "ChEMBL document CHEMBL1833827", "about": "“Synthesis and anticandidal activity of new triazolothiadiazine derivatives” (Eur J Med Chem, 2011)", "key": {"Candida parapsilosis": {"system": "Candida parapsilosis", "test": "Antifungal activity against Candida parapsilosis NRRL Y-12696 by NCCLS M27-A2 microbroth dilution method", "assay_type": "functional", "details": "Lodderomyces parapsilosis"}, "Candida albicans [1]": {"system": "Candida albicans", "test": "Antifungal activity against Candida albicans clinical isolate by NCCLS M27-A2 microbroth dilution method", "assay_type": "functional"}, "Candida tropicalis": {"system": "Candida tropicalis", "test": "Antifungal activity against Candida tropicalis NRRL Y-12968 by NCCLS M27-A2 microbroth dilution method", "assay_type": "functional"}, "Nakaseomyces glabratus [2]": {"system": "Nakaseomyces glabratus", "test": "Antifungal activity against Candida glabrata clinical isolate (Anadolu university) by NCCLS M27-A2 microbroth dilution method", "assay_type": "functional"}, "Candida albicans [3]": {"system": "Candida albicans", "test": "Antifungal activity against Candida albicans NRRL Y-12983 by NCCLS M27-A2 microbroth dilution method", "assay_type": "functional"}, "Pichia kudriavzevii": {"system": "Pichia kudriavzevii", "test": "Antifungal activity against Candida krusei NRRL Y-7179 by NCCLS M27-A2 microbroth dilution method", "assay_type": "functional"}, "Nakaseomyces glabratus [4]": {"system": "Nakaseomyces glabratus", "test": "Antifungal activity against Candida glabrata clinical isolate (Osmangazi university) by NCCLS M27-A2 microbroth dilution method", "assay_type": "functional"}, "Candida albicans [5]": {"system": "Candida albicans", "test": "Antifungal activity against Candida albicans ATCC 90028 by NCCLS M27-A2 microbroth dilution method", "assay_type": "functional"}, "NIH3T3": {"system": "NIH3T3", "test": "Cytotoxicity against mouse NIH/3T3 cells after 24 hrs by MTT assay", "assay_type": "cell-based", "details": "NIH3T3, 24 h", "how_it_was_run": "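NIH/3T3 mouse fibroblasts (ATCC) grown in DMEM with 10% fetal calf serum, penicillin and streptomycin at 37 °C in 5% CO2. Cells were seeded at 2 × 10^4 cells/mL and preincubated 24 h. Compounds went from DMSO stocks diluted in medium (final DMSO <0.1%) at 0.5–500 µg/mL for 24 h. MTT was added at 0.5 mg/mL final for 4 h at 37 °C. Formazan was dissolved in DMSO and read at 540 nm. Triplicate wells per concentration. IC50 is the concentration reducing absorbance to 50% of control, reported as mean ± SD.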"}}, "data": [{"smiles": "Oc1ccc(CCc2nnc3n2N=C(c2ccccc2)CS3)cc1", "values": [{"measurement": "MIC", "setting": "Candida parapsilosis", "value": 180, "unit": "µg/mL"}, {"measurement": "MIC", "setting": "Candida albicans [1]", "value": 90, "unit": "µg/mL"}, {"measurement": "MIC", "setting": "Candida tropicalis", "value": 90, "unit": "µg/mL"}, {"measurement": "MIC", "setting": "Nakaseomyces glabratus [2]", "value": 180, "unit": "µg/mL"}, {"measurement": "MIC", "setting": "Candida albicans [3]", "value": 370, "unit": "µg/mL"}, {"measurement": "MIC", "setting": "Pichia kudriavzevii", "value": 370, "unit": "µg/mL"}, {"measurement": "MIC", "setting": "Nakaseomyces glabratus [4]", "value": 40, "unit": "µg/mL"}, {"measurement": "MIC", "setting": "Candida albicans [5]", "value": 80, "unit": "µg/mL"}, {"measurement": "IC50", "setting": "NIH3T3", "value": 31.6, "unit": "µg/mL"}]}, {"smiles": "O=[N+]([O-])c1ccc(C2=Nn3c(CCc4ccc(O)cc4)nnc3SC2)cc1", "values": [{"measurement": "MIC", "setting": "Candida parapsilosis", "value": 40, "unit": "µg/mL"}, {"measurement": "MIC", "setting": "Candida albicans [1]", "value": 90, "unit": "µg/mL"}, {"measurement": "MIC", "setting": "Candida tropicalis", "value": 90, "unit": "µg/mL"}, {"measurement": "MIC", "setting": "Nakaseomyces glabratus [2]", "value": 90, "unit": "µg/mL"}, {"measurement": "MIC", "setting": "Candida albicans [3]", "value": 750, "unit": "µg/mL"}, {"measurement": "MIC", "setting": "Pichia kudriavzevii", "value": 180, "unit": "µg/mL"}, {"measurement": "MIC", "setting": "Nakaseomyces glabratus [4]", "value": 90, "unit": "µg/mL"}, {"measurement": "MIC", "setting": "Candida albicans [5]", "value": 90, "unit": "µg/mL"}, {"measurement": "IC50", "setting": "NIH3T3", "value": 307, "unit": "µg/mL"}]}, {"smiles": "Oc1ccc(CCc2nnc3n2N=C(c2ccc(F)cc2)CS3)cc1", "values": [{"measurement": "MIC", "setting": "Candida parapsilosis", "value": 1500, "unit": "µg/mL"}, {"measurement": "MIC", "setting": "Candida albicans [1]", "value": 180, "unit": "µg/mL"}, {"measurement": "MIC", "setting": "Candida tropicalis", "value": 1500, "unit": "µg/mL"}, {"measurement": "MIC", "setting": "Nakaseomyces glabratus [2]", "value": 370, "unit": "µg/mL"}, {"measurement": "MIC", "setting": "Candida albicans [3]", "value": 1500, "unit": "µg/mL"}, {"measurement": "MIC", "setting": "Pichia kudriavzevii", "value": 180, "unit": "µg/mL"}, {"measurement": "MIC", "setting": "Nakaseomyces glabratus [4]", "value": 1500, "unit": "µg/mL"}, {"measurement": "MIC", "setting": "Candida albicans [5]", "value": 1500, "unit": "µg/mL"}, {"measurement": "IC50", "setting": "NIH3T3", "value": 367, "unit": "µg/mL"}]}, {"smiles": "Oc1ccc(CCc2nnc3n2N=C(c2ccc(Cl)cc2)CS3)cc1", "values": [{"measurement": "MIC", "setting": "Candida parapsilosis", "value": 370, "unit": "µg/mL"}, {"measurement": "MIC", "setting": "Candida albicans [1]", "value": 750, "unit": "µg/mL"}, {"measurement": "MIC", "setting": "Candida tropicalis", "value": 750, "unit": "µg/mL"}, {"measurement": "MIC", "setting": "Nakaseomyces glabratus [2]", "value": 750, "unit": "µg/mL"}, {"measurement": "MIC", "setting": "Candida albicans [3]", "value": 1500, "unit": "µg/mL"}, {"measurement": "MIC", "setting": "Pichia kudriavzevii", "value": 750, "unit": "µg/mL"}, {"measurement": "MIC", "setting": "Nakaseomyces glabratus [4]", "value": 750, "unit": "µg/mL"}, {"measurement": "MIC", "setting": "Candida albicans [5]", "value": 750, "unit": "µg/mL"}, {"measurement": "IC50", "setting": "NIH3T3", "value": 86.7, "unit": "µg/mL"}]}, {"smiles": "Cc1ccc(C2=Nn3c(CCc4ccc(O)cc4)nnc3SC2)cc1", "values": [{"measurement": "MIC", "setting": "Candida parapsilosis", "value": 370, "unit": "µg/mL"}, {"measurement": "MIC", "setting": "Candida albicans [1]", "value": 750, "unit": "µg/mL"}, {"measurement": "MIC", "setting": "Candida tropicalis", "value": 1500, "unit": "µg/mL"}, {"measurement": "MIC", "setting": "Nakaseomyces glabratus [2]", "value": 750, "unit": "µg/mL"}, {"measurement": "MIC", "setting": "Candida albicans [3]", "value": 1500, "unit": "µg/mL"}, {"measurement": "MIC", "setting": "Pichia kudriavzevii", "value": 370, "unit": "µg/mL"}, {"measurement": "MIC", "setting": "Nakaseomyces glabratus [4]", "value": 750, "unit": "µg/mL"}, {"measurement": "MIC", "setting": "Candida albicans [5]", "value": 750, "unit": "µg/mL"}, {"measurement": "IC50", "setting": "NIH3T3", "value": 400, "unit": "µg/mL"}]}, {"smiles": "c1ccc(C2=Nn3c(CCC4CCCCC4)nnc3SC2)cc1", "values": [{"measurement": "MIC", "setting": "Candida parapsilosis", "value": 370, "unit": "µg/mL"}, {"measurement": "MIC", "setting": "Candida albicans [1]", "value": 90, "unit": "µg/mL"}, {"measurement": "MIC", "setting": "Candida tropicalis", "value": 180, "unit": "µg/mL"}, {"measurement": "MIC", "setting": "Nakaseomyces glabratus [2]", "value": 90, "unit": "µg/mL"}, {"measurement": "MIC", "setting": "Candida albicans [3]", "value": 180, "unit": "µg/mL"}, {"measurement": "MIC", "setting": "Pichia kudriavzevii", "value": 180, "unit": "µg/mL"}, {"measurement": "MIC", "setting": "Nakaseomyces glabratus [4]", "value": 90, "unit": "µg/mL"}, {"measurement": "MIC", "setting": "Candida albicans [5]", "value": 90, "unit": "µg/mL"}, {"measurement": "IC50", "setting": "NIH3T3", "value": 433, "unit": "µg/mL"}]}, {"smiles": "O=[N+]([O-])c1ccc(C2=Nn3c(CCC4CCCCC4)nnc3SC2)cc1", "values": [{"measurement": "MIC", "setting": "Candida parapsilosis", "value": 180, "unit": "µg/mL"}, {"measurement": "MIC", "setting": "Candida albicans [1]", "value": 90, "unit": "µg/mL"}, {"measurement": "MIC", "setting": "Candida tropicalis", "value": 180, "unit": "µg/mL"}, {"measurement": "MIC", "setting": "Nakaseomyces glabratus [2]", "value": 90, "unit": "µg/mL"}, {"measurement": "MIC", "setting": "Candida albicans [3]", "value": 90, "unit": "µg/mL"}, {"measurement": "MIC", "setting": "Pichia kudriavzevii", "value": 180, "unit": "µg/mL"}, {"measurement": "MIC", "setting": "Nakaseomyces glabratus [4]", "value": 90, "unit": "µg/mL"}, {"measurement": "MIC", "setting": "Candida albicans [5]", "value": 90, "unit": "µg/mL"}, {"measurement": "IC50", "setting": "NIH3T3", "value": 210, "unit": "µg/mL"}]}, {"smiles": "Fc1ccc(C2=Nn3c(CCC4CCCCC4)nnc3SC2)cc1", "values": [{"measurement": "MIC", "setting": "Candida parapsilosis", "value": 370, "unit": "µg/mL"}, {"measurement": "MIC", "setting": "Candida albicans [1]", "value": 370, "unit": "µg/mL"}, {"measurement": "MIC", "setting": "Candida tropicalis", "value": 750, "unit": "µg/mL"}, {"measurement": "MIC", "setting": "Nakaseomyces glabratus [2]", "value": 90, "unit": "µg/mL"}, {"measurement": "MIC", "setting": "Candida albicans [3]", "value": 90, "unit": "µg/mL"}, {"measurement": "MIC", "setting": "Pichia kudriavzevii", "value": 90, "unit": "µg/mL"}, {"measurement": "MIC", "setting": "Nakaseomyces glabratus [4]", "value": 370, "unit": "µg/mL"}, {"measurement": "MIC", "setting": "Candida albicans [5]", "value": 90, "unit": "µg/mL"}, {"measurement": "IC50", "setting": "NIH3T3", "value": 106, "unit": "µg/mL"}]}, {"smiles": "Clc1ccc(C2=Nn3c(CCC4CCCCC4)nnc3SC2)cc1", "values": [{"measurement": "MIC", "setting": "Candida parapsilosis", "value": 20, "unit": "µg/mL"}, {"measurement": "MIC", "setting": "Candida albicans [1]", "value": 180, "unit": "µg/mL"}, {"measurement": "MIC", "setting": "Candida tropicalis", "value": 90, "unit": "µg/mL"}, {"measurement": "MIC", "setting": "Nakaseomyces glabratus [2]", "value": 40, "unit": "µg/mL"}, {"measurement": "MIC", "setting": "Candida albicans [3]", "value": 40, "unit": "µg/mL"}, {"measurement": "MIC", "setting": "Pichia kudriavzevii", "value": 370, "unit": "µg/mL"}, {"measurement": "MIC", "setting": "Nakaseomyces glabratus [4]", "value": 90, "unit": "µg/mL"}, {"measurement": "MIC", "setting": "Candida albicans [5]", "value": 40, "unit": "µg/mL"}, {"measurement": "IC50", "setting": "NIH3T3", "value": 103, "unit": "µg/mL"}]}, {"smiles": "Cc1ccc(C2=Nn3c(CCC4CCCCC4)nnc3SC2)cc1", "values": [{"measurement": "MIC", "setting": "Candida parapsilosis", "value": 370, "unit": "µg/mL"}, {"measurement": "MIC", "setting": "Candida albicans [1]", "value": 90, "unit": "µg/mL"}, {"measurement": "MIC", "setting": "Candida tropicalis", "value": 750, "unit": "µg/mL"}, {"measurement": "MIC", "setting": "Nakaseomyces glabratus [2]", "value": 180, "unit": "µg/mL"}, {"measurement": "MIC", "setting": "Candida albicans [3]", "value": 90, "unit": "µg/mL"}, {"measurement": "MIC", "setting": "Pichia kudriavzevii", "value": 180, "unit": "µg/mL"}, {"measurement": "MIC", "setting": "Nakaseomyces glabratus [4]", "value": 90, "unit": "µg/mL"}, {"measurement": "MIC", "setting": "Candida albicans [5]", "value": 180, "unit": "µg/mL"}, {"measurement": "IC50", "setting": "NIH3T3", "value": 198, "unit": "µg/mL"}]}, {"smiles": "CC(=O)N1CCN(c2ccc(OCC3COC(Cn4ccnc4)(c4ccc(Cl)cc4Cl)O3)cc2)CC1", "note": "(stereo not drawn) [KETOCONAZOLE]", "values": [{"measurement": "MIC", "setting": "Candida parapsilosis", "value": 7, "unit": "µg/mL"}, {"measurement": "MIC", "setting": "Candida albicans [1]", "value": 30, "unit": "µg/mL"}, {"measurement": "MIC", "setting": "Candida tropicalis", "value": 3, "unit": "µg/mL"}, {"measurement": "MIC", "setting": "Nakaseomyces glabratus [2]", "value": 7, "unit": "µg/mL"}, {"measurement": "MIC", "setting": "Candida albicans [3]", "value": 15, "unit": "µg/mL"}, {"measurement": "MIC", "setting": "Pichia kudriavzevii", "value": 3, "unit": "µg/mL"}, {"measurement": "MIC", "setting": "Nakaseomyces glabratus [4]", "value": 15, "unit": "µg/mL"}, {"measurement": "MIC", "setting": "Candida albicans [5]", "value": 30, "unit": "µg/mL"}]}]}
